≈ marks a conversion by molar mass, not a printed value.
Experiments:
Aspergillus fumigatus [1] = assay: microbe, parasite or virus in culture; type: functional
Candida albicans [2] = assay: microbe, parasite or virus in culture; type: functional
Aspergillus flavus [3] = assay: (§1) In vitro antifungal activity against Aspergillus flavus CM74; type: functional
Method in brief: (§2)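 Broth microdilution in RPMI-2% glucose following NCCLS M38-P. Conidia came from Sabouraud dextrose agar slants grown at 27 °C. They were harvested in saline with 0.1% Tween 80, gauze-filtered, counted by hemocytometer and stored at -70 °C. The final inoculum was ~10^4 conidia/mL, with 2-fold drug dilutions from 0.25 to 128 µg/mL. Plates were incubated at 35 °C and read by mirror once control growth was visible. MIC = lowest concentration with no visible growth.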

Aspergillus flavus [4] = assay: as §1; type: functional; remark: listed apart in the source
Aspergillus fumigatus [5] = assay: In vitro antifungal activity against Aspergillus fumigatus 48238E; type: functional
Method in brief: as §2

Candida albicans [6] = assay: In vitro antifungal activity against Candida albicans 4711E; type: functional
Method in brief: (§3)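 Yeast broth microdilution per NCCLS M27-A, with 2-fold drug dilutions from 0.001 to 128 µg/mL. The inoculum was adjusted spectrophotometrically, giving a final ~10^4 cells/mL. Plates were incubated for 24 h at 35 °C, static and humid, then shaken and read visually and at 450 nm. MIC = lowest concentration preventing discernible growth (~90% reduction vs drug-free wells).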

Nakaseomyces glabratus [7] = assay: In vitro antifungal activity against Candida glabrata 2375E; type: functional
Nakaseomyces glabratus [8] = assay: microbe, parasite or virus in culture; type: functional
Candida parapsilosis [9] = assay: In vitro antifungal activity against Candida parapsilosis 2372E; type: functional; conditions: Lodderomyces parapsilosis
Method in brief: as §3

Candida parapsilosis [10] = assay: microbe, parasite or virus in culture; type: functional; conditions: Lodderomyces parapsilosis
Trichophyton benhamiae [11] = assay: (§4) In vitro antifungal activity against Trichophyton mentagrophytes CM84; type: functional, Arthroderma benhamiae
Method in brief: as §2

Trichophyton benhamiae [12] = assay: as §4; type: functional, Arthroderma benhamiae; remark: listed apart in the source
Trichophyton rubrum [13] = assay: (§5) In vitro antifungal activity against Trichophyton rubrum CM1447; type: functional
Method in brief: as §2

Trichophyton rubrum [14] = assay: as §5; type: functional; remark: listed apart in the source

Row | SMILES | MIC (Aspergillus fumigatus [1]) | MIC (Candida albicans [2]) | MFC (Aspergillus flavus [3]) | MIC (Aspergillus flavus [4]) | MFC (Aspergillus fumigatus [5]) | MFC (Candida albicans [6]) | MFC (Nakaseomyces glabratus [7]) | MIC (Nakaseomyces glabratus [8]) | MFC (Candida parapsilosis [9]) | MIC (Candida parapsilosis [10]) | MFC (Trichophyton benhamiae [11]) | MIC (Trichophyton benhamiae [12]) | MFC (Trichophyton rubrum [13]) | MIC (Trichophyton rubrum [14])
1 | CCC/C(=N\OC(Cn1ccnc1)c1ccc(Cl)cc1Cl)c1ccc(Cl)cc1Cl (stereo not given) | > 128 µg/mL | > 128 µg/mL |  |  |  |  |  |  |  |  |  |  |  | 
2 | Fc1ccc(C(Cn2ccnc2)O/N=C/c2ccc(OCCN3CCOCC3)cc2)c(F)c1 (stereo not given) | 64 µg/mL (≈ 140 µM) | 64 µg/mL (≈ 140 µM) | 64 µg/mL (≈ 140 µM) | 64 µg/mL (≈ 140 µM) | 64 µg/mL (≈ 140 µM) | 64 µg/mL (≈ 140 µM) | 8 µg/mL (≈ 17.5 µM) | 2 µg/mL (≈ 4.38 µM) | 4 µg/mL (≈ 8.76 µM) | 0.25 µg/mL (≈ 0.548 µM) | > 128 µg/mL | > 128 µg/mL | 16 µg/mL (≈ 35 µM) | 8 µg/mL (≈ 17.5 µM)
3 | Clc1ccc(C(Cn2ccnc2)O/N=C/c2ccc(OCCN3CCOCC3)cc2)c(Cl)c1 (stereo not given) | 2 µg/mL (≈ 4.09 µM) | 2 µg/mL (≈ 4.09 µM) | 8 µg/mL (≈ 16.3 µM) | 8 µg/mL (≈ 16.3 µM) | 2 µg/mL (≈ 4.09 µM) | 8 µg/mL (≈ 16.3 µM) | 8 µg/mL (≈ 16.3 µM) | 1 µg/mL (≈ 2.04 µM) | 16 µg/mL (≈ 32.7 µM) | 0.25 µg/mL (≈ 0.511 µM) | 8 µg/mL (≈ 16.3 µM) | 4 µg/mL (≈ 8.17 µM) | 16 µg/mL (≈ 32.7 µM) | 2 µg/mL (≈ 4.09 µM)
4 | C/C(=N\OC(Cn1ccnc1)c1ccc(F)cc1F)c1ccc(F)cc1F (stereo not given) | 8 µg/mL (≈ 21.2 µM) | 32 µg/mL (≈ 84.8 µM) | 16 µg/mL (≈ 42.4 µM) | 16 µg/mL (≈ 42.4 µM) | 16 µg/mL (≈ 42.4 µM) | 32 µg/mL (≈ 84.8 µM) | 2 µg/mL (≈ 5.3 µM) | 0.03 µg/mL (≈ 0.0795 µM) | 32 µg/mL (≈ 84.8 µM) | 2 µg/mL (≈ 5.3 µM) | 4 µg/mL (≈ 10.6 µM) | 1 µg/mL (≈ 2.65 µM) | 16 µg/mL (≈ 42.4 µM) | 8 µg/mL (≈ 21.2 µM)
5 | C/C(=N\OC(Cn1ccnc1)c1ccc(Cl)cc1Cl)c1ccc(Cl)cc1Cl (stereo not given) | 8 µg/mL (≈ 18.1 µM) | 4 µg/mL (≈ 9.03 µM) | 32 µg/mL (≈ 72.2 µM) | 32 µg/mL (≈ 72.2 µM) | 8 µg/mL (≈ 18.1 µM) | 8 µg/mL (≈ 18.1 µM) | 2 µg/mL (≈ 4.51 µM) | 0.5 µg/mL (≈ 1.13 µM) | 16 µg/mL (≈ 36.1 µM) | 1 µg/mL (≈ 2.26 µM) | 8 µg/mL (≈ 18.1 µM) | 8 µg/mL (≈ 18.1 µM) | 8 µg/mL (≈ 18.1 µM) | 8 µg/mL (≈ 18.1 µM)
6 | CC/C(=N\OC(Cn1ccnc1)c1ccc(Cl)cc1Cl)c1ccc(Cl)cc1Cl (stereo not given) | > 128 µg/mL | 16 µg/mL (≈ 35 µM) |  |  |  |  |  |  |  |  |  |  |  | 
7 | C/C(=N\OC(Cn1ccnc1)c1ccc(F)cc1F)c1ccc(OCCN2CCOCC2)cc1 (stereo not given) | 16 µg/mL (≈ 34 µM) | 8 µg/mL (≈ 17 µM) | 32 µg/mL (≈ 68 µM) | 16 µg/mL (≈ 34 µM) | 16 µg/mL (≈ 34 µM) | 32 µg/mL (≈ 68 µM) | 4 µg/mL (≈ 8.5 µM) | 0.25 µg/mL (≈ 0.531 µM) | 2 µg/mL (≈ 4.25 µM) | 0.03 µg/mL (≈ 0.0638 µM) | 4 µg/mL (≈ 8.5 µM) | 2 µg/mL (≈ 4.25 µM) | 4 µg/mL (≈ 8.5 µM) | 4 µg/mL (≈ 8.5 µM)
8 | C/C(=N\OC(Cn1ccnc1)c1ccc(Cl)cc1Cl)c1ccc(OCCN2CCOCC2)cc1 (stereo not given) | 32 µg/mL (≈ 63.6 µM) | 1 µg/mL (≈ 1.99 µM) | 32 µg/mL (≈ 63.6 µM) | 32 µg/mL (≈ 63.6 µM) | 32 µg/mL (≈ 63.6 µM) | 8 µg/mL (≈ 15.9 µM) | 8 µg/mL (≈ 15.9 µM) | 0.06 µg/mL (≈ 0.119 µM) | 8 µg/mL (≈ 15.9 µM) | 0.004 µg/mL (≈ 0.00795 µM) | 8 µg/mL (≈ 15.9 µM) | 4 µg/mL (≈ 7.95 µM) | 16 µg/mL (≈ 31.8 µM) | 2 µg/mL (≈ 3.97 µM)
9 | Clc1ccc(/C(Cn2ccnc2)=N/OC(Cn2ccnc2)c2ccc(Cl)cc2Cl)c(Cl)c1 (stereo not given) | 128 µg/mL (≈ 251 µM) | 32 µg/mL (≈ 62.8 µM) |  |  |  |  |  |  |  |  |  |  |  | 
10 | C/C(=N\OC(Cn1ccnc1)c1ccc(F)cc1F)c1cc(F)ccc1F (stereo not given) | 4 µg/mL (≈ 10.6 µM) | 8 µg/mL (≈ 21.2 µM) | 8 µg/mL (≈ 21.2 µM) | 8 µg/mL (≈ 21.2 µM) | 4 µg/mL (≈ 10.6 µM) | 32 µg/mL (≈ 84.8 µM) | 1 µg/mL (≈ 2.65 µM) | 0.03 µg/mL (≈ 0.0795 µM) | 64 µg/mL (≈ 170 µM) | 2 µg/mL (≈ 5.3 µM) | 2 µg/mL (≈ 5.3 µM) | 0.25 µg/mL (≈ 0.663 µM) | 16 µg/mL (≈ 42.4 µM) | 1 µg/mL (≈ 2.65 µM)
11 | Fc1ccc(/C(Cn2ccnc2)=N/OC(Cn2ccnc2)c2ccc(F)cc2F)c(F)c1 (stereo not given) | > 128 µg/mL | 2 µg/mL (≈ 4.51 µM) | > 128 µg/mL | > 128 µg/mL | > 128 µg/mL | > 128 µg/mL | 16 µg/mL (≈ 36.1 µM) | 4 µg/mL (≈ 9.02 µM) | 128 µg/mL (≈ 289 µM) | 8 µg/mL (≈ 18 µM) | > 128 µg/mL | 64 µg/mL (≈ 144 µM) | 64 µg/mL (≈ 144 µM) | 64 µg/mL (≈ 144 µM)
12 | C/C(=N\OC(Cn1ccnc1)c1ccc(F)cc1F)c1c(F)cccc1F (stereo not given) | 16 µg/mL (≈ 42.4 µM) | 32 µg/mL (≈ 84.8 µM) | 64 µg/mL (≈ 170 µM) | 32 µg/mL (≈ 84.8 µM) | 32 µg/mL (≈ 84.8 µM) | 32 µg/mL (≈ 84.8 µM) | 1 µg/mL (≈ 2.65 µM) | 0.03 µg/mL (≈ 0.0795 µM) | 16 µg/mL (≈ 42.4 µM) | 0.25 µg/mL (≈ 0.663 µM) | 2 µg/mL (≈ 5.3 µM) | 2 µg/mL (≈ 5.3 µM) | 8 µg/mL (≈ 21.2 µM) | 4 µg/mL (≈ 10.6 µM)
13 | C/C(=N\OC(Cn1ccnc1)c1ccc(F)cc1F)c1ccc(F)cc1 (stereo not given) | 16 µg/mL (≈ 44.5 µM) | 64 µg/mL (≈ 178 µM) |  |  |  |  |  |  |  |  |  |  |  | 
14 | Cl.Fc1ccc(C(Cn2ccnc2)O/N=C/c2c(F)cccc2F)c(F)c1 (stereo not given) | 32 µg/mL | 32 µg/mL |  |  |  |  |  |  |  |  |  |  |  | 
15 | Cl.Fc1ccc(/C=N/OC(Cn2ccnc2)c2ccc(F)cc2F)c(F)c1 (stereo not given) | 16 µg/mL | 16 µg/mL |  |  |  |  |  |  |  |  |  |  |  | 
16 | C/C(=N\OC(Cn1ccnc1)c1ccc(F)cc1F)c1ccccc1F.Cl (stereo not given) | 16 µg/mL | 32 µg/mL |  |  |  |  |  |  |  |  |  |  |  | 
17 | Cl.Clc1ccc(/C=N/OC(Cn2ccnc2)c2ccc(Cl)cc2Cl)c(Cl)c1 (stereo not given) | 64 µg/mL | > 128 µg/mL |  |  |  |  |  |  |  |  |  |  |  | 
18 | OC(Cn1cncn1)(Cn1cncn1)c1ccc(F)cc1F [FLUCONAZOLE] | > 128 µg/mL | 0.12 µg/mL (≈ 0.392 µM) | > 128 µg/mL | > 128 µg/mL | > 128 µg/mL | > 128 µg/mL | > 128 µg/mL | 2 µg/mL (≈ 6.53 µM) | > 128 µg/mL | 0.5 µg/mL (≈ 1.63 µM) | > 128 µg/mL | 0.5 µg/mL (≈ 1.63 µM) | > 128 µg/mL | 0.5 µg/mL (≈ 1.63 µM)
19 | Clc1ccc(CO/N=C(\Cn2ccnc2)c2ccc(Cl)cc2Cl)c(Cl)c1 [OXICONAZOLE] | 2 µg/mL (≈ 4.66 µM) | 0.03 µg/mL (≈ 0.0699 µM) | 2 µg/mL (≈ 4.66 µM) | 2 µg/mL (≈ 4.66 µM) | 2 µg/mL (≈ 4.66 µM) | 64 µg/mL (≈ 149 µM) | 0.25 µg/mL (≈ 0.583 µM) | 0.01 µg/mL (≈ 0.0233 µM) | 4 µg/mL (≈ 9.32 µM) | 0.008 µg/mL (≈ 0.0186 µM) | 4 µg/mL (≈ 9.32 µM) | 2 µg/mL (≈ 4.66 µM) | 2 µg/mL (≈ 4.66 µM) | 2 µg/mL (≈ 4.66 µM)
